# Results reported in ChEMBL document CHEMBL4680191, “Discovery of novel akt1 inhibitor induces autophagy associated death in hepatocellular carcinoma cells” (Eur J Med Chem, 2020).
# Activity calls are given as the source filed them. No cut-off for these calls is given here.
# Legend:
# [1] = Inhibition of full length human Akt1 […] mutant using GRPRTSSFAEGKK as substrate incubated for 40 mins by scintillation counting method
# Outline: (§1)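 Eurofins KinaseProfiler enzymatic assay on human Akt isoforms. IC50 values are the mean of at least three independent replicates ± standard deviation.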
# Huh-7 [2] = experiment: Induction of apoptosis in human Huh-7 cells by Annexin V/propidium iodide staining based flow cytometric analysis; assay type: functional, cell-based; details: dose 0.1-0.2 µM
# Huh-7 [3] = experiment: Induction of autophagy in human Huh-7 cells assessed as increase in p62/SQSTM1 protein expression at 0.1 to 0.2 uM by Western blot analysis; assay type: functional, cell-based; details: dose 0.1-0.2 µM
# Outline: (§2)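 Huh-7 cells were treated with or without compound. Total protein extracts were separated by SDS-PAGE and transferred to PVDF. Membranes were probed with primary antibodies, then HRP-conjugated secondary antibody (1:10,000), and detected by enhanced chemiluminescence.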
# Huh-7 [4] = experiment: Induction of apoptosis in human Huh-7 cells assessed as upregulation of cleaved caspase-3 protein expression at 0.1 to 0.2 uM by Western blot analysis; assay type: functional, cell-based; details: dose 0.1-0.2 µM; outline: as §2
# Huh-7 [5] = experiment: Induction of autophagy in human Huh-7 cells assessed as reduction in cell viability up to 72 hrs in presence of 3-MA by MTT assay; assay type: functional, cell-based; details: time hrs <=72
# Huh-7 [6] = experiment: Antitumour activity against human Huh-7 cells xenografted in nude mouse assessed as reduction in tumour volume at […], ip up to 15 days; assay type: functional, organism-based; details: time day <=15
# Outline: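 Nude mice bearing subcutaneous Huh-7 xenografts received 25 or 50 mg/Kg compound intraperitoneally. Tumor volume was followed from day 1 to day 15, with excised tumors weighed at the end. Body weight was also monitored.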
# [7] = system: RAC-gamma serine/threonine-protein kinase (Homo sapiens), Q9Y243 [S472D]; experiment: Inhibition of full length human Akt3 S472D mutant assessed as remaining activity at 1 uM using GRPRTSSFAEGKK as substrate incubated for 40 mins by scintillation counting method relative to control
# Sequence of RAC-gamma serine/threonine-protein kinase (Homo sapiens), Q9Y243 [S472D] (Q9Y243 whole entry S472D): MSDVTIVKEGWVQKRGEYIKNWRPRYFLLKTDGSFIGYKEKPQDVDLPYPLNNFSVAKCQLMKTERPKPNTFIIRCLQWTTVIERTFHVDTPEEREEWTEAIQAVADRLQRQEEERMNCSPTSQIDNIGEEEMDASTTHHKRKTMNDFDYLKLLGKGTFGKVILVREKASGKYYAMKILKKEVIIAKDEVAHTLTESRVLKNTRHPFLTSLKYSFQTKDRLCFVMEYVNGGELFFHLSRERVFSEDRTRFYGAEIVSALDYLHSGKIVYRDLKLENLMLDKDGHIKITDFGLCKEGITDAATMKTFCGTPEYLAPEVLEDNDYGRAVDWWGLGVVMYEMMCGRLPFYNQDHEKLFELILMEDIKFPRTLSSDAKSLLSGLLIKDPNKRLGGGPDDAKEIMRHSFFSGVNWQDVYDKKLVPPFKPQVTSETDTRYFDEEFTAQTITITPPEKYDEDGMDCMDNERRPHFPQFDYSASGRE
# Outline: (§3)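 Eurofins KinaseProfiler kinase assay on human Akt1, Akt2 and Akt3. Compounds were tested at 1 µM. Residual kinase activity is reported as % of control.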
# HepG2 = experiment: Cytotoxicity against human HepG2 cells assessed as reduction in cell viability by MTT assay; assay type: functional, cell-based
# Outline: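 Hepatoma cells were grown in DMEM with 10% FBS and streptomycin, then treated with compounds. Viability was read by MTT.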
# Huh-7 [8] = experiment: Induction of apoptosis in human Huh-7 cells assessed as late apoptotic cells at 0.2 uM by Annexin V/propidium iodide staining based flow cytometric analysis (reference value: 3.15%); assay type: functional
# Huh-7 [9] = experiment: Induction of autophagy in human Huh-7 cells assessed as decrease in m-TOR phosphorylation at 0.1 to 0.2 uM by Western blot analysis; assay type: functional, cell-based; details: dose 0.1-0.2 µM; outline: as §2
# Huh-7 [10] = experiment: Induction of apoptosis in human Huh-7 cells assessed as viable cells at 0.1 uM by Annexin V/propidium iodide staining based flow cytometric analysis (reference value: 94.83%); assay type: functional; details: read-out: Activity
# [11] = system: RAC-beta serine/threonine-protein kinase (Homo sapiens), P31751 [S474D]; experiment: Inhibition of full length human Akt2 S474D mutant assessed as remaining activity at 1 uM using GRPRTSSFAEGKK as substrate incubated for 40 mins by scintillation counting method relative to control; outline: as §3
# Sequence of RAC-beta serine/threonine-protein kinase (Homo sapiens), P31751 [S474D] (P31751 whole entry S474D): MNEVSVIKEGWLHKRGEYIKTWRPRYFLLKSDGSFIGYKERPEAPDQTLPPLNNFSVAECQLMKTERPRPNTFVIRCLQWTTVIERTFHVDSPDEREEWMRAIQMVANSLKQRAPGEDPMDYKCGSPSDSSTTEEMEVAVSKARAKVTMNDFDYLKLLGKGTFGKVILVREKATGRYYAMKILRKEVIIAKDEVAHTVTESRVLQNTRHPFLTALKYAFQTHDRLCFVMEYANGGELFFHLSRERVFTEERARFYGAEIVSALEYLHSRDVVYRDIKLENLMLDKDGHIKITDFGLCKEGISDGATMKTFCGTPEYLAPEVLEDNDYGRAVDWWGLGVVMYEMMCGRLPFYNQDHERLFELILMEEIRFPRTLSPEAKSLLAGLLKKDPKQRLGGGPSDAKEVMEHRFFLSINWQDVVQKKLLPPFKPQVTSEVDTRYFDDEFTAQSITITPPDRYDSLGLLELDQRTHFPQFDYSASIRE
# Huh-7 [12] = experiment: Antitumour activity against human Huh-7 cells xenografted in nude mouse assessed as increase in apoptotic cells at […], ip up to 15 days by TUNEL assay; assay type: functional, organism-based; details: time day <=15
# Outline: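 Tumor sections came from Huh-7 xenografted nude mice given 25 or 50 mg/Kg intraperitoneally over 15 days. Apoptotic cells were detected by TUNEL staining.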
# Huh-7 [13] = experiment: Antitumour activity against human Huh-7 cells xenografted in nude mouse assessed as increase in LC3-2 at 20 to 50 mg/kg, ip up to 15 days by immunohistochemical analysis; assay type: functional, organism-based; details: dose 20-50 mg/kg, time day <=15
# Outline: (§4)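 Tumors came from Huh-7 xenografted nude mice dosed intraperitoneally at 25 or 50 mg/Kg for 15 days. For IHC, sections underwent microwave antigen retrieval (EDTA pH 8.0 or citrate pH 6.0), then primary antibody at 37 °C for 30-40 min. HRP polymer/secondary was applied for 30 min, with DAB development and control IgG.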
# Huh-7 [14] = experiment: Antitumour activity against human Huh-7 cells xenografted in nude mouse assessed as reduction in tumour weight at […], ip up to 15 days; assay type: functional, organism-based; details: time day <=15
# Huh-7 [15] = experiment: Induction of autophagosome in human Huh-7 harboring GFP-LC3 cells at 0.2 uM in presence of 3-MA by fluorescence microscopic analysis; assay type: functional, cell-based
# Huh-7 [16] = experiment: Antitumour activity against human Huh-7 cells xenografted in nude mouse assessed as decrease in phosphorylation of AKT at 20 to 50 mg/kg, ip up to 15 days by immunohistochemical analysis; assay type: functional, organism-based; details: dose 20-50 mg/kg, time day <=15; outline: as §4
# Huh-7 [17] = experiment: Induction of autophagy flux arrest in human Huh-7 cells assessed as reduction in LAMP1 at 0.2 uM by immunofluorescence staining based assay; assay type: functional, cell-based
# Outline: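 Huh-7 cells with or without 0.2 µM compound were immunofluorescently co-stained for LC3 (autophagosome) and LAMP1 (lysosome). Co-localization was assessed by fluorescence imaging.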
# Huh-7 [18] = experiment: Induction of apoptosis in human Huh-7 cells assessed as necrotic cells at 0.2 uM by Annexin V/propidium iodide staining based flow cytometric analysis (reference value: 0.59%); assay type: functional
# Homo sapiens = organism: Homo sapiens; experiment: Inhibition of full length human Akt1 […] mutant assessed as remaining activity at 1 uM using GRPRTSSFAEGKK as substrate incubated for 40 mins by scintillation counting method relative to control; outline: as §3
# Huh-7 [19] = experiment: Antitumour activity against human Huh-7 cells xenografted in nude mouse assessed as decrease in Ki-67 at […], ip up to 15 days by immunohistochemical analysis; assay type: functional, organism-based; details: time day <=15
# Outline: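 Subcutaneous Huh-7 xenografts in nude mice were dosed intraperitoneally at 25 or 50 mg/kg and followed over days 1–15. For IHC, tumour sections had microwave antigen retrieval in EDTA (pH 8.0) or citrate (pH 6.0) buffer. They were incubated with primary antibody at 37 °C for 30–40 min, then secondary antibody with HRP polymer for 30 min, and developed with DAB. Normal IgG served as negative control.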
# [20] = molecular target: RAC-gamma serine/threonine-protein kinase (Homo sapiens, UniProt Q9Y243, S472D); experiment: Inhibition of full length human Akt3 S472D mutant using GRPRTSSFAEGKK as substrate incubated for 40 mins by scintillation counting method; outline: as §1
# Sequence of RAC-gamma serine/threonine-protein kinase (Q9Y243 2-479 S472D limits assumed): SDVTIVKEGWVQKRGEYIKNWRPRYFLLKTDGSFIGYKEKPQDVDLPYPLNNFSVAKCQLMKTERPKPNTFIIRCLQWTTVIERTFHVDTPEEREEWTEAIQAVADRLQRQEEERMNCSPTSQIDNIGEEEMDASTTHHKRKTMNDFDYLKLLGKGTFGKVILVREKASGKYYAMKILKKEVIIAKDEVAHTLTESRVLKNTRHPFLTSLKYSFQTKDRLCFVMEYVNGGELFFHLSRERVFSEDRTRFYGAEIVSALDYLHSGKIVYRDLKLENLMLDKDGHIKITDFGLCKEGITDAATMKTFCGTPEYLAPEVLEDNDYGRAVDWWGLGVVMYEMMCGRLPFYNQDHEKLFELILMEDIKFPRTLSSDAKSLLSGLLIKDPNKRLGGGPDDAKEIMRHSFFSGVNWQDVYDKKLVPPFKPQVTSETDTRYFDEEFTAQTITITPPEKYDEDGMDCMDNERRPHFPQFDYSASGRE
# [21] = molecular target: Glycogen synthase kinase-3 beta (Homo sapiens) (UniProt P49841); experiment: Inhibition of GSK3beta phosphorylation at […] residue in human Huh-7 cells at 0.1 to 0.2 uM by Western blot analysis; assay type: cell-based; details: dose 0.1-0.2 µM; outline: as §2
# Sequence of Glycogen synthase kinase-3 beta (Homo sapiens) (P49841 whole entry, looked up): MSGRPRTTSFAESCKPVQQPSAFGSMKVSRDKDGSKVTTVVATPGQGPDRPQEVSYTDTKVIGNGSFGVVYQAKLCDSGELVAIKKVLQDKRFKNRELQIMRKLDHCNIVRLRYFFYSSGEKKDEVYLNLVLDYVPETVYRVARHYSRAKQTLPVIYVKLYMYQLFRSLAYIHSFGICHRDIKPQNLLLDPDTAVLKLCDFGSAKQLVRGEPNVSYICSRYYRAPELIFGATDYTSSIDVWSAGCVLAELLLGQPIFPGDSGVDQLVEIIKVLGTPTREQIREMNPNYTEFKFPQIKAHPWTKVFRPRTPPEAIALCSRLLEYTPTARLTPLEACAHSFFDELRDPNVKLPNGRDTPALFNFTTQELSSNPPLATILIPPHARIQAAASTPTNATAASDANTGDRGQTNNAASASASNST
# Huh-7 [22] = experiment: Induction of autophagy in human Huh-7 cells harboring GFP-LC3 assessed as increase in number of the autophagosome puncta at 0.2 uM after 6 hrs; assay type: functional, cell-based
# Outline: (§5)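 GFP-LC3-transfected cells were exposed to saline or compound for 6 h, then fixed with paraformaldehyde. Autophagosome puncta were scored by fluorescence of accumulated GFP-LC3.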
# Huh-7 [23] = experiment: Induction of autophagosome in human Huh-7 harboring GFP-LC3 cells at 0.2 uM in presence of Baf-A1 by fluorescence microscopic analysis; assay type: functional, cell-based
# Hep 3B2 = experiment: Induction of autophagy in human Hep3B cells harboring GFP-LC3 assessed as increase in number of the autophagosome puncta at 0.2 uM after 6 hrs; assay type: functional, cell-based; outline: as §5
smiles,measurement,setting,value
O=C(C(CNC1CCCC1)c1ccc(Cl)cc1)N1CCN(c2ncnc3sc4c(c23)CCC4)CC1 (stereo unspecified),IC50,[1],34 nM
same,Activity,Huh-7 [2],Dose-dependent effect
same,Activity,Huh-7 [3],Active
same,Activity,Huh-7 [4],Active
same,Activity,Huh-7 [5],inactive
same,Activity,Huh-7 [6],Active
same,Activity,[7],22%
same,IC50,HepG2,183 nM
same,Activity,Huh-7 [8],9.13%
same,Activity,Huh-7 [9],Active
same,viability at 0.1 µM,Huh-7 [10],84.2%
same,Activity,[11],63%
same,Activity,Huh-7 [12],Active
same,Activity,Huh-7 [13],Active
same,Activity,Huh-7 [14],Active
same,Activity,Huh-7 [15],inactive
same,Activity,Huh-7 [16],Active
same,Activity,Huh-7 [17],Active
same,Activity,Huh-7 [18],2.99%
same,Activity,Homo sapiens,1%
same,Activity,Huh-7 [19],Active
same,IC50,[20],129 nM
same,inhibition,[21],Active
same,Activity,Huh-7 [22],Active
same,Activity,Huh-7 [23],Active
same,Activity,Hep 3B2,Active
